Assay results from PMC4261236 (Journal of Medicinal Chemistry, 2014).

Experiments:
[1] = tested on: sstr2-transfected HCT116 tumor-bearing female nu/nu mice; assay: Biodistribution in tumor-bearing mice; type: in vivo; details: for tumor uptake blocked by co-injected Y3-TATE: 4 h p.i., 20 μg Y3-TATE co-injected; for blood clearance (in words): 1 to 4 h p.i.
[2] = tested on: sstr2-transfected HCT116 tumor-bearing mice; assay: Small animal PET/CT imaging; type: in vivo; details: 2 h p.i.; for tumor SUV: PET/CT; for tumor SUV, blocked: unlabeled Y3-TATE co-injected to block
[3] = Biodistribution in tumor-bearing mice; type: in vivo; details: mouse, liver, intravenous, 1.85 MBq
[4] = tested on: sstr2-transfected HCT116 cells; assay: Cell internalization assay; type: cell-based, Human; details: for maximum internalized tracer: after 2 h at 37 °C, 4 nM tracer
Outline: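 sstr2-transfected HCT116 cells (Iscove's, 10% FBS, 1 mM Zeocin) in 12-well plates with 64Cu-labelled tracer at 4 nM final (labelled at >98% yield, used without purification). Surface-bound and internalized activity gamma-counted at 15, 30, 60, 120 and 240 min. Nonspecific binding from 1000-fold excess Y3-TATE. Values normalized to added activity and to BCA protein (%ID/mg).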

^64Cu-CB-TE1A1P–Y3-TATE [^64Cu-1A1P]
tumor-to-blood ratio (in words) ([1]; 1, 4 and 24 h p.i.): significantly higher than both ^64Cu-AP-1 and ^64Cu-KP-1 at all time points
tumor uptake (in words) ([1]; 4 and 24 h p.i.): significantly higher tumor uptake than ^64Cu-KP-1 and ^64Cu-AP-1
tumor uptake blocked by co-injected Y3-TATE [1]: 95%
tumor SUV [2]: 2.8 ± 0.4
tumor SUV, blocked [2]: 0.19 ± 0.02

C[C@@H](O)[C@H](NC(=O)[C@@H]1CSSC[C@H](NC(=O)[C@@H](Cc2ccccc2)NC(=O)CCCCCn2nnc3c2-c2ccccc2N(C(=O)CCNC(=O)CCOCCOCCOCCOCCOCCC(=O)NCCCCC(C(=O)O)N2CCCN4CCN(CCCN(CP(=O)(O)O)CC4)CC2)Cc2ccccc2-3)C(=O)N[C@@H](Cc2ccc(O)cc2)C(=O)N[C@H](Cc2c[nH]c3ccccc23)C(=O)N[C@@H](CCCCN)C(=O)N[C@@H]([C@@H](C)O)C(=O)N1)C(=O)O (some centres unmarked) [^64Cu-KP-1, ^64Cu-CB-TE1K1P–PEG4–DBCO–Y3-TATE, metal not drawn]
tissue uptake at 24 h [3]: < 1 %ID/g
blood clearance (in words) [1]: significantly slower than the blood clearance of ^64Cu-1A1P
liver uptake (in words) ([1]; 4 and 24 h p.i.): lower uptake in the liver than ^64Cu-AP-1 and ^64Cu-1A1P
tumor uptake blocked by co-injected Y3-TATE [1]: 84%
tumor SUV [2]: 3.2 ± 0.2
tumor SUV, blocked [2]: 0.21 ± 0.06

C[C@@H](O)[C@H](NC(=O)[C@@H]1CSSC[C@H](NC(=O)[C@@H](Cc2ccccc2)NC(=O)CCCCCn2nnc3c2-c2ccccc2N(C(=O)CCNC(=O)CN2CCCN4CCN(CCCN(CP(=O)(O)O)CC4)CC2)Cc2ccccc2-3)C(=O)N[C@@H](Cc2ccc(O)cc2)C(=O)N[C@H](Cc2c[nH]c3ccccc23)C(=O)N[C@@H](CCCCN)C(=O)N[C@@H]([C@@H](C)O)C(=O)N1)C(=O)O (single isomer, unassigned) [^64Cu-AP-2, ^64Cu-CB-TE1A1P–DBCO–Y3-TATE, metal not drawn]
maximum internalized tracer [4]: 73 ± 7 %ID/mg

C[C@@H](O)[C@H](NC(=O)[C@@H]1CSSC[C@H](NC(=O)[C@@H](Cc2ccccc2)NC(=O)CCCCCn2nnc3c2-c2ccccc2N(C(=O)CCNC(=O)CN2CCCN4CCN(CCCN(CP(=O)(O)O)CC4)CC2)Cc2ccccc2-3)C(=O)N[C@@H](Cc2ccc(O)cc2)C(=O)N[C@H](Cc2c[nH]c3ccccc23)C(=O)N[C@@H](CCCCN)C(=O)N[C@@H]([C@@H](C)O)C(=O)N1)C(=O)O (single isomer, unassigned) [^64Cu-AP-1, ^64Cu-CB-TE1A1P–DBCO–Y3-TATE, metal not drawn]
maximum internalized tracer [4]: 45 ± 3 %ID/mg
tissue uptake at 24 h [3]: < 1 %ID/g
blood clearance (in words) [1]: significantly slower than the blood clearance of ^64Cu-1A1P
liver uptake (in words) ([1]; 1 h p.i.): significantly higher than that of ^64Cu-KP-1 and ^64Cu-1A1P
tumor uptake blocked by co-injected Y3-TATE [1]: 63%
tumor SUV [2]: 4.6 ± 0.8
tumor SUV, blocked [2]: 0.47 ± 0.18

C[C@@H](O)[C@H](NC(=O)[C@@H]1CSSC[C@H](NC(=O)[C@@H](Cc2ccccc2)NC(=O)CCCCCn2nnc3c2-c2ccccc2N(C(=O)CCNC(=O)CN2CCCN4CCN(CCCN(CP(=O)(O)O)CC4)CC2)Cc2ccccc2-3)C(=O)N[C@@H](Cc2ccc(O)cc2)C(=O)N[C@H](Cc2c[nH]c3ccccc23)C(=O)N[C@@H](CCCCN)C(=O)N[C@@H]([C@@H](C)O)C(=O)N1)C(=O)O (single isomer, unassigned) [^64Cu-AP-3, ^64Cu-CB-TE1A1P–DBCO–Y3-TATE, metal not drawn]
internalization (in words) ([4]; 37 °C, up to 4 h): slower internalization which was not saturated after 4 h
